In assay [1] the test system is Mus musculus. As to the kind of experiment: Immunostimulatory activity in C57BL/6 mouse assessed as inhibition of 5'-CTATCTGACGTTCTCTGT-3'-induced IL12 production in serum at 2 mg/kg, sc administered 24 hrs prior to 5'-CTATCTGACGTTCTCTGT-3' challenge measured after 2 hrs by sandwich ELISA. To be noted: C57BL/6, sc, route subcutaneous. It is filed as functional. The method, boiled down: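 C57BL/6 mice were pretreated sc in the right flank with 2, 5 or 10 mg/kg ODN. After 24 h, the TLR9 agonist ODN was given at 0.5 mg/kg sc in the left flank. Serum IL-12 was measured by ELISA 2 h later. Representative of two experiments.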
Background: In an ELISA, binding on a coated surface is turned into a signal by an enzyme label.

Assay [2] relates to Mus musculus. In words: Immunostimulatory activity in C57BL/6 mouse assessed as induction of MIP-1alpha level in serum at 2 mg/kg, sc after 2 hrs by Luminex multiplex assay. Details: dose 2 mg/kg. It is filed as functional, organism-based. Put shortly: (§1)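 Female C57BL/6 mice, 5–6 weeks old, n = 3, received a single 2 mg/kg subcutaneous ODN injection in the right flank. Blood was taken by retro-orbital bleeding 2 h later. Naive mice served as baseline. Representative of three experiments.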

The target of assay [3] is T1, Toll-like receptor 9 (Mus musculus) (UniProt Q9EQU3).
T1 sequence (whole entry): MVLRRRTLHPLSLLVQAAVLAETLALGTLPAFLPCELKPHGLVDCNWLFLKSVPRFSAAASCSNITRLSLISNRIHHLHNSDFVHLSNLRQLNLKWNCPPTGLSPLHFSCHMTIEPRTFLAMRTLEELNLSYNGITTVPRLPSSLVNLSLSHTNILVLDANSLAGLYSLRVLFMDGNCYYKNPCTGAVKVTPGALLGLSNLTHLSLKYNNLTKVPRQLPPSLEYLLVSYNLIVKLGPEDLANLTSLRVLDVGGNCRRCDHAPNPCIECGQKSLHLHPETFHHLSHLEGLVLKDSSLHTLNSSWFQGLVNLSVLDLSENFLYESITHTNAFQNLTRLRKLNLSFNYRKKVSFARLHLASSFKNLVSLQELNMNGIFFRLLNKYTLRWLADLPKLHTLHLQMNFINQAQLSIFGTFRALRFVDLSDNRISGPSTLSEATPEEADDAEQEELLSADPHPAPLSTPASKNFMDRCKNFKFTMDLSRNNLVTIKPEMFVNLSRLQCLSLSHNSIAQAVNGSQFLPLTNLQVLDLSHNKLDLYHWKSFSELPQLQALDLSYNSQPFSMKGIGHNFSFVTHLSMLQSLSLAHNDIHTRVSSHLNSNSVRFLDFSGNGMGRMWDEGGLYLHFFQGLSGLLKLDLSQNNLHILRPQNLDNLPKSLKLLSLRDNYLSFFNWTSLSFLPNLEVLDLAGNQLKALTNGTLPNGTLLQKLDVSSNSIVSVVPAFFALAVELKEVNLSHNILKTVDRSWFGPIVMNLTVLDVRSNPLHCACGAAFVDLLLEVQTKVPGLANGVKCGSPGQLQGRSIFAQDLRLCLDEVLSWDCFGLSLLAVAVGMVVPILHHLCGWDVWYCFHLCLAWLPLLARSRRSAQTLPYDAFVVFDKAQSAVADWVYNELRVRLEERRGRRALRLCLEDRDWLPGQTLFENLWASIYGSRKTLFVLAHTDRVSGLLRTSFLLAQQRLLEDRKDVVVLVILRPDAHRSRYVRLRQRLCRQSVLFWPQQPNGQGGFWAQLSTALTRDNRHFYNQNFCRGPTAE
In words: Activation of mouse TLR9 expressed in HEK293 cells assessed as NF-kappaB level at 1 ug/mL after 18 hrs by reporter gene assay. It is filed as cell-based. Put shortly: (§2)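 HEK293 cells stably expressing mouse TLR9 were transiently transfected with a SEAP reporter for 6 h, then stimulated with ODN at 0.1, 0.3 or 1 μg/mL for 18 h. Reporter expression is given as fold change in NF-κB activity over medium. Representative of two independent experiments.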
A general note: Reporter assays use an easily measured gene product as a stand-in for the process of interest.

Assay [4] deals with Splenocyte. As to the kind of experiment: Inhibition of 5'-CTATCTGACGTTCTCTGT-3'-induced IL6 secretion in C57BL/6 mouse splenocytes at 4 ug/ml after 24 hrs by sandwich ELISA. It is filed as functional, cell-based. Put shortly: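 Splenocytes from 5–8-week C57BL/6 mice, 5 × 10^6 cells/mL in RPMI complete medium, were co-incubated with the TLR9 agonist ODN (1 µg/mL) plus test ODN at 1 or 4 µg/mL, or over a concentration series, at 37 °C for 24 h. Supernatant IL-12 or IL-6 was measured by sandwich ELISA. Runs were done in duplicate, with three independent experiments.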

The subject of assay [5] is Mus musculus. As to the kind of experiment: Immunostimulatory activity in C57BL/6 mouse assessed as induction of IL12 level in serum at 2 mg/kg, sc after 2 hrs by sandwich ELISA. It is filed as functional, organism-based. Details: dose 2 mg/kg. Put shortly: as §1
The test system of assay [6] is Mus musculus. As to the kind of experiment: Immunostimulatory activity in C57BL/6 mouse assessed as induction of KC level in serum at 2 mg/kg, sc after 2 hrs by Luminex multiplex assay. It is filed as functional, organism-based. The arrangement: dose 2 mg/kg. Put shortly: as §1
Assay [7] concerns Splenocyte. As to the kind of experiment: Immunostimulatory activity in C57BL/6 mouse splenocytes assessed as induction of IL6 secretion at 2 to 10 ug/ml after 24 hrs by sandwich ELISA. It is filed as functional, cell-based. The method, boiled down:
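C57BL/6 splenocytes (mice 5–8 weeks) at 5 × 10^6 cells/mL in RPMI complete medium. ODNs dissolved in PBS were added and the cells incubated at 37 °C for 24 h. Supernatant IL-12 or IL-6 was measured by sandwich ELISA. Runs were done two or three times, in duplicate per concentration.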

Assay [8] has as its system J774. In words: Activation of NF-kappaB in mouse J774 cells at 2.5 ug/ml after 1 hr by EMSA. It is filed as cell-based. The method, boiled down:
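Murine J774 macrophages in DMEM with 10% FBS and antibiotics, plated at 5×10^6 cells/well. ODNs were given alone or together for 1 h. For inhibition, the agonist ODN at 0.5 μg/mL was co-incubated with the modified ODN at 2.5 μg/mL. Nuclear extracts were resolved by EMSA on native polyacrylamide gels and read by autoradiography.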

The test system of assay [9] is Mus musculus. In words: Immunostimulatory activity in C57BL/6 mouse assessed as inhibition of 5'-CTATCTGACGTTCTCTGT-3'-induced IL10 production in serum at 2 mg/kg, sc administered 24 hrs prior to 5'-CTATCTGACGTTCTCTGT-3' challenge measured after 2 hrs by Luminex multiplex assay. It is filed as functional, organism-based. The arrangement: dose 2 mg/kg. The method, boiled down: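 C57BL/6 mice received 2 mg/kg ODN sc in one flank. After 24 h, the TLR9 agonist ODN was given at 0.5 mg/kg sc in the opposite flank. Blood was drawn 2 h later and serum cytokines/chemokines were quantified by Luminex multiplex assay. Percent inhibition was taken against the agonist alone. Representative of three experiments.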

Assay [10] concerns Mus musculus. In words: Immunostimulatory activity in C57BL/6 mouse assessed as induction of IL10 level in serum at 2 mg/kg, sc after 2 hrs by Luminex multiplex assay. It is filed as functional, organism-based. The arrangement: dose 2 mg/kg. Put shortly: as §1
For assay [11], the target named is T1, Toll-like receptor 9 (Mus musculus). As to the kind of experiment: Activation of mouse TLR9 expressed in HEK293 cells assessed as NF-kappaB level at 0.3 ug/mL after 18 hrs by reporter gene assay. It is filed as cell-based. Put shortly: as §2
Assay [12] deals with Mus musculus. As to the kind of experiment: Immunostimulatory activity in C57BL/6 mouse assessed as induction of MCP1 level in serum at 2 mg/kg, sc after 2 hrs by Luminex multiplex assay. It is filed as functional, organism-based. Details: dose 2 mg/kg. The method, boiled down: as §1

SMILES strings stand for the structures. Activity calls are given as the source filed them. The rule behind the calls is not given here.

As to `CO[C@@H]1[C@H](OP(=O)(S)OC[C@H]2O[C@@H](n3cc(C)c(=O)[nH]c3=O)C[C@@H]2OP(=O)(S)OC[C@H]2O[C@@H](n3cc(C)c(=O)[nH]c3=O)C[C@@H]2OP(=O)(S)OC[C@H]2O[C@@H](n3ccc(N)nc3=O)C[C@@H]2OP(=O)(S)OC[C@H]2O[C@@H](n3cc(C)c(=O)[nH]c3=O)C[C@@H]2OP(=O)(S)OC[C@H]2O[C@@H](n3ccc(N)nc3=O)C[C@@H]2OP(=O)(S)OC[C@H]2O[C@@H](n3cc(C)c(=O)[nH]c3=O)C[C@@H]2OP(=O)(S)OC[C@H]2O[C@@H](n3cnc4c(=O)[nH]c(N)nc43)C[C@@H]2OP(=O)(S)OC[C@H]2O[C@@H](n3cc(C)c(=O)[nH]c3=O)C[C@@H]2O)[C@@H](COP(=O)(S)O[C@H]2C[C@H](n3ccc(N)nc3=O)O[C@@H]2COP(=O)(S)O[C@H]2C[C@H](n3cnc4c(N)ncnc43)O[C@@H]2COP(=O)(S)O[C@H]2C[C@H](n3cnc4c(=O)[nH]c(N)nc43)O[C@@H]2COP(=O)(S)O[C@H]2C[C@H](n3cc(C)c(=O)[nH]c3=O)O[C@@H]2COP(=O)(S)O[C@H]2C[C@H](n3ccc(N)nc3=O)O[C@@H]2COP(=O)(S)O[C@H]2C[C@H](n3cc(C)c(=O)[nH]c3=O)O[C@@H]2COP(=O)(S)O[C@H]2C[C@H](n3cnc4c(N)ncnc43)O[C@@H]2COP(=O)(S)O[C@H]2C[C@H](n3cc(C)c(=O)[nH]c3=O)O[C@@H]2COP(=O)(S)O[C@H]2C[C@H](n3ccc(N)nc3=O)O[C@@H]2CO)O[C@H]1n1cnc2c(=O)[nH]c(N)nc21` (some centres undefined), the inhibition in vivo – broadly, the relative decrease from the control value, in per cent – at 2 mg/kg in assay [1] turned out to be 50%. In addition, the outcome in assay [2], in [3], in assay [5], in [6], in assay [8] and in assay [10] was inactive. For the same compound, the outcome in assay [11] and in assay [12] was inactive. Further, the result in [4], in [7] and in [9] was Active.

`Cc1cn([C@@H]2O[C@H](COP(=O)(S)O[C@H]3C[C@H](n4ccc(N)nc4=O)O[C@@H]3COP(=O)(S)O[C@H]3C[C@H](n4cc(C)c(=O)[nH]c4=O)O[C@@H]3COP(=O)(S)O[C@H]3C[C@H](n4ccc(N)nc4=O)O[C@@H]3COP(=O)(S)O[C@H]3C[C@H](n4cc(C)c(=O)[nH]c4=O)O[C@@H]3COP(=O)(S)O[C@H]3C[C@H](n4cc(C)c(=O)[nH]c4=O)O[C@@H]3COP(=O)(S)O[C@H]3C[C@H](n4cnc5c(=O)[nH]c(N)nc54)O[C@@H]3COP(=O)(S)O[C@H]3C[C@H](n4ccc(N)nc4=O)O[C@@H]3COP(=O)(S)O[C@H]3C[C@H](n4cnc5c(N)ncnc54)O[C@@H]3COP(=O)(S)O[C@H]3C[C@H](n4cnc5c(=O)[nH]c(N)nc54)O[C@@H]3COP(=O)(S)O[C@H]3C[C@H](n4cc(C)c(=O)[nH]c4=O)O[C@@H]3COP(=O)(S)O[C@H]3C[C@H](n4ccc(N)nc4=O)O[C@@H]3COP(=O)(S)O[C@H]3C[C@H](n4cc(C)c(=O)[nH]c4=O)O[C@@H]3COP(=O)(S)O[C@H]3C[C@H](n4cnc5c(N)ncnc54)O[C@@H]3COP(=O)(S)O[C@H]3C[C@H](n4cc(C)c(=O)[nH]c4=O)O[C@@H]3COP(=O)(S)O[C@@H]3C[C@@H](n4ccc(N)nc4=O)O[C@H]3CO)[C@@H](OP(=O)(S)OC[C@H]3O[C@@H](n4cnc5c(=O)[nH]c(N)nc54)C[C@@H]3OP(=O)(S)OC[C@H]3O[C@@H](n4cc(C)c(=O)[nH]c4=O)C[C@@H]3O)[C@H]2O)c(=O)[nH]c1=O` (some centres undefined): the inhibition in vivo at 2 mg/kg in assay [1] worked out at 50%. Besides, the result in [2], in assay [3], in assay [5], in assay [6], in assay [8] and in [10] was inactive. Further, the outcome in [11] and in assay [12] was inactive. Moreover, the outcome in assay [4], in assay [7] and in assay [9] was Active.

Source of the values: ChEMBL document CHEMBL1152452, “Modifications incorporated in CpG motifs of oligodeoxynucleotides lead to antagonist activity of toll-like receptors 7 and 9” (2009).
